Source: PubChem BioAssay
Compounds with a hit are over-represented: about 0.8% of the library has one in this group of screens.
CatG inh: human cathepsin G inhibitors, primary screen, biochemical, pooled compound mixtures, AMC fluorescence; 62,000 tested, 0.2% active; P08311; inhibition, % at 5 µM (by protocol); purified enzyme, AMC-tetrapeptide fluorescence;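 active = inhibition above 20% in each of the two mixture wells holding the compound; inactive = inhibition of 20% or less in either well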
FXIa inh mix: FXIa protease inhibitors in compound pools, primary screen, biochemical, 10-compound mixtures; inhibition, % at 5 µM; purified FXIa, fluorogenic substrate, pooled mixtures; 62,000 tested, 0.19% active; AID 680, 2007; Coagulation factor XI (Homo sapiens), P03951;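 note: each value is inhibition by a whole ten-compound pool holding the compound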
Target sequence (P03951 19-387 limits assumed): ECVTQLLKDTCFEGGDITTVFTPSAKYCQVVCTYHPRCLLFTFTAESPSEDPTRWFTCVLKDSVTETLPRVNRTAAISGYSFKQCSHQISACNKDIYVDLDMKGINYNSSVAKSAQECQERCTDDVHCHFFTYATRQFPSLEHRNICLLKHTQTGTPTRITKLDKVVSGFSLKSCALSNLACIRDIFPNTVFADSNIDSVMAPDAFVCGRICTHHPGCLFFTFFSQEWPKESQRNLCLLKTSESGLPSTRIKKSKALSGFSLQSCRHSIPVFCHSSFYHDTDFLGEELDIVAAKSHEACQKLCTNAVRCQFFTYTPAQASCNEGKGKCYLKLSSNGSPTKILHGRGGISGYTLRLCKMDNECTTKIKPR
Target sequence (P03951 388-625 limits assumed): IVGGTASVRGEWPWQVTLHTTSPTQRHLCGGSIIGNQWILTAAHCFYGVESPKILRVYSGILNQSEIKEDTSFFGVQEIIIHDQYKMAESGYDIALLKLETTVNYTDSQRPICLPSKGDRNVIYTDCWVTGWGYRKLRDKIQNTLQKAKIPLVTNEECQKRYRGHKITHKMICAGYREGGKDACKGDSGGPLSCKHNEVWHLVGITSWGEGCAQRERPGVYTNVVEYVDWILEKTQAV
FXIIa mix inh: human factor XIIa inhibitors, primary screen, biochemical, pooled compound mixtures, fluorogenic substrate; AID 684, 2007; 62,000 tested, 0.2% active; inhibition, % at 5 µM; Coagulation factor XII (Homo sapiens), P00748; purified FXIIa
AP ELISA ortho: alternative complement pathway inhibitors, primary screen, biochemical, ELISA, human serum, orthogonally pooled compounds; LPS-coated ELISA, C3 deposition; tested in compound mixtures; 62,000 tested, 0.08% active; AID 1235, 2008; inhibition, % at 5 µM;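 active = inhibition above 30% in each of the two pooled mixtures holding the compound, so the lower value exceeds 30%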
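Test system: human serum alternative complement pathway, C3 deposition on LPS-coated wells; also added: Plate-bound LPS; doses: 5 µM per compound in ten-compound mixtures; schedule: 1 h at 37 °C; detection: Anti-C3 ELISA, OD 450 nm; evaluation: percent inhibition of C3 deposition onto LPS; repeats: two pool placements per compound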
Htt clearance: clearance of mutant huntingtin inclusions, primary screen, imaging, HeLa Exon1htt(103Q)mCFP, confocal imaging | aggregate imaging; zero = plate's median compound well | 47,000 tested, 0.42% active | inhibition, % at 1.5 µM;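 active = inhibition of aggregate fluorescence above about 70%, also judged a hit by eye on the cell image, limit read from the data, passing the limit was not always enough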;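 note: cells exposed to compound for three days before fixation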
C1s inh: complement C1s protease inhibitors, primary screen, biochemical, 10-compound mixtures; Complement C1s subcomponent (Homo sapiens), P09871; purified C1s, fluorogenic AMC substrate, pooled mixtures; mean inhibition % of two 10-compound mixtures (active compounds read high), % at 5 µM (by protocol); 62,000 tested, 0.16% active; AID 538, 2006;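 active = inhibition above 20% in each of the two 10-compound mixture wells holding the compound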
Each line names hits and unclear results; the compound was inactive in the other large screens. Cut-off read from the data, not from the text of the source, unless noted: active = inhibition above about 20% (passing the limit was not always enough); inactive = the rest.

Cn1nc(-c2ccc(C(=O)N3CCN(c4ccccc4)CC3)cc2)c2ccccc2c1=O	none
CCOC(=O)c1c(-c2ccc(C)o2)csc1NC(=O)CN1CCN(CC)CC1	C1s inh 59 (no result: Htt clearance)
Cc1ccc2c(c1)c1c(n2CC(O)Cn2c(C)nc3ccccc32)/C(=N\O)CCC1 (stereo not drawn)	Htt clearance 100
COc1cc(NC(=O)c2cccs2)c(OC)cc1NC(=O)c1ccco1	none (no result: Htt clearance)
COc1ccc(NC2CCN(C3CC(=O)N(c4ccc(F)c(Cl)c4)C3=O)CC2)cc1 (stereo not drawn)	none (no result: Htt clearance)
C=CCn1c(NCCc2ccccc2)nc2c1c(=O)n(C)c(=O)n2C	none (no result: CatG inh, FXIa inh mix, FXIIa mix inh, AP ELISA ortho, C1s inh)
COc1ccc2c(C)cc(N3CCOCC3)nc2c1	Htt clearance 73 (no result: CatG inh, FXIa inh mix, FXIIa mix inh, AP ELISA ortho, C1s inh)
CCOC(=O)C(C(C)=O)c1nc(C)nc2c1nnn2Cc1ccccc1Cl (stereo not drawn)	none
CC(C)(C)NCCCCOc1ccc(F)cc1	FXIIa mix inh 26
O=C(Nc1ccc(CN2CCOCC2)cc1)c1cc2ccccc2o1	none (no result: Htt clearance)
Cn1c(=O)c(C(=O)c2ccccc2)nc2ccccc21	Htt clearance 77
Nc1nc(-c2cccs2)cs1	none (no result: CatG inh, FXIa inh mix, FXIIa mix inh, AP ELISA ortho, C1s inh)
COc1cc(NC(=O)c2cccs2)c(OC)cc1NC(=O)CCn1nnc2ccccc21	C1s inh 21 (no result: Htt clearance)
COc1cc(S(=O)(=O)N2CCOCC2)ccc1NC(=O)CSc1nnc(N)s1	AP ELISA ortho 33 (no result: Htt clearance)
Nc1ccc2oc(=O)c3ccccc3c2c1	none (no result: Htt clearance)
COc1ccccc1NC(=O)CNC(=O)c1ccccc1C	none (no result: CatG inh, FXIa inh mix, FXIIa mix inh, AP ELISA ortho, C1s inh)
Cc1cc(O)ccc1C1(c2ccc(O)cc2C)OC(=O)c2ccccc21	Htt clearance 70 (no result: CatG inh, FXIa inh mix, FXIIa mix inh, AP ELISA ortho, C1s inh)
O=c1[nH]c(-c2ccncc2)nc2ccccc12	none
OCCNCCCCCOc1ccc(F)cc1	none (no result: Htt clearance)
CCCCC(=O)Nc1ccc(NC(=O)CCCC)nc1	AP ELISA ortho 69
CC(C)c1nnc(SCC(=O)NCc2ccco2)n1C	none (no result: Htt clearance)
CCCn1c(NCc2ccc(N(C)C)cc2)nc2ccccc21	none
O=C(NCC(c1cccnc1)N1CCN(c2ccc(F)cc2)CC1)c1cccc(Cl)c1 (stereo not drawn)	FXIIa mix inh 62 (no result: Htt clearance)
O=C1c2ccccc2C(=O)N1c1nc(-c2cccs2)cs1	FXIIa mix inh 20
COc1ccc2c(c1)CCc1c(C(=O)N3CCCCCC3)noc1-2	none
CC1Oc2ccccc2N(CC(=O)Nc2ccc3c(c2)OCCO3)C1=O (stereo not drawn)	FXIa inh mix 21
O=S1(=O)CC(O)C(Nc2ccc(Cl)cc2)C1 (stereo not drawn)	none (no result: CatG inh, FXIa inh mix, FXIIa mix inh, AP ELISA ortho, C1s inh)
CC(=O)N(c1ccc(Br)cc1)C1C=CS(=O)(=O)C1 (stereo not drawn)	none
O=C(c1ccccc1)c1nc2ccccc2[nH]c1=O	none (no result: Htt clearance)
CCOc1cc2c(cc1OCC)C(c1cc(OC)c(O)c(OC)c1)NCC2 (stereo not drawn)	FXIIa mix inh 24 (no result: Htt clearance)
Cc1ccc(Cn2c(NCCc3ccccc3)nc3c2c(=O)n(C)c(=O)n3C)cc1	Htt clearance 71
COc1ccccc1CNC(=O)C1=C(C)C(=O)OC12CCC(C)CC2 (stereo not drawn)	none (no result: CatG inh, FXIa inh mix, FXIIa mix inh, AP ELISA ortho, C1s inh)
COc1cccc(C2=CC(c3cccc(OC)c3OC)n3nnnc3N2)c1 (stereo not drawn)	C1s inh 30 (no result: Htt clearance)
CCOc1ccc(OCC)c(N=c2oc3c(C)ncc(CO)c3cc2C(N)=O)c1	AP ELISA ortho 84
NC(=O)C1CCN(C(=O)CN2CCc3ccccc32)CC1	none
COc1cc(C)nc(NS(=O)(=O)c2ccccc2)n1	C1s inh 22
O=C(c1noc2c1CCc1ccccc1-2)N1CCc2ccccc2C1	CatG inh 30 (no result: Htt clearance)
O=C(c1noc2c1CCc1ccccc1-2)N1CCCc2ccccc21	CatG inh 39
COC(=O)c1cccc(CSc2nnc(-c3ccco3)n2-c2ccccc2)c1	none (no result: Htt clearance)
O=C(NCCN1CCOCC1)c1cc2ccccc2o1	FXIIa mix inh 34 (no result: Htt clearance)
N=c1oc2ccccc2cc1-c1nc2ccccc2c(=O)[nH]1	FXIIa mix inh 35 (no result: Htt clearance)
O=C(c1cc(-c2ccccc2O)on1)N1CCc2ccccc2C1	none
CC(=O)Nc1ccc(N/C=C/C(=O)C(C)(C)C)cc1	FXIa inh mix 21
Cc1ccc(-n2c(SCC(=O)N3CCCC3)nc3c(c2=O)SCC3)cc1	C1s inh 21 (no result: Htt clearance)
CC(C)[C@H](NC(=O)[C@@H]1CSCN1C(=O)OC(C)(C)C)C(=O)NCC1CCC(C(=O)O)CC1 (stereo partly drawn)	Htt clearance 76
COc1ccc2c(C)cc(N3CCN(c4ccc(F)cc4)CC3)nc2c1	none (no result: CatG inh, FXIa inh mix, FXIIa mix inh, AP ELISA ortho, C1s inh)
COc1ccc(CC(=O)N2CCN=C2SC)cc1	none
CCOc1nnc(C)c2c(C)n(-c3ccc(Cl)cc3)nc12	Htt clearance 74 (no result: CatG inh, FXIa inh mix, FXIIa mix inh, AP ELISA ortho, C1s inh)
COc1ccccc1NC(=O)CSc1nnnn1-c1ccc(C)cc1	Htt clearance 74 (no result: CatG inh, FXIa inh mix, FXIIa mix inh, AP ELISA ortho, C1s inh)
O=C(NC1CCCCC1)C(c1ccco1)N(C(=O)c1csnn1)C1CCCC1 (stereo not drawn)	none (no result: Htt clearance)
CCOc1cc2c(cc1OCC)C(c1ccc(O)c(OC)c1)NCC2 (stereo not drawn)	none (no result: Htt clearance)
COc1ccc(OC)c(N=c2oc3cc(O)ccc3cc2C(N)=O)c1	none
COc1cccc(-c2noc(-c3cccs3)n2)c1	FXIIa mix inh 31
CCCOP(=O)(c1ccc(N(C)C)cc1)C(O)c1ccncc1 (stereo not drawn)	none (no result: Htt clearance)
CC1Oc2ccccc2N(CC(=O)Nc2ccc3c(c2)OCO3)C1=O (stereo not drawn)	none
Cc1cccc(-n2nnc(C(=O)Nc3ccc(F)cc3)c2N)c1	CatG inh 51
CN(C)c1ccc(P(=O)(OCc2ccccc2)C(O)c2ccncc2)cc1 (stereo not drawn)	Htt clearance 74
Cc1nnc(SCC(=O)Nc2ccc(Br)cn2)[nH]c1=O	none
COc1ccc(OC)c(/C=N/c2oc(-c3ccco3)c(-c3ccco3)c2C#N)c1	none
C=CCOC(=O)COc1ccc2c(C)c(C)c(=O)oc2c1	none (no result: Htt clearance)
COC(=O)c1ccc(-n2nnnc2SCC(=O)Nc2cc(OC)ccc2OC)cc1	none
CCOC(=O)C(C)n1cnc2c(cnn2-c2ccc(Cl)cc2)c1=O (stereo not drawn)	none (no result: Htt clearance)
CCN(CC)CCn1c(NCc2ccc(OC)cc2)nc2ccccc21	Htt clearance 86
CC(C)n1nnnc1SCC(=O)NCc1ccco1	FXIa inh mix 22 (no result: Htt clearance)
CCN1C(=O)CC(N2CCC(Nc3ccc(OC)cc3)CC2)C1=O (stereo not drawn)	FXIa inh mix 21
O=C(COC(=O)c1ccccc1)NCc1ccco1	FXIIa mix inh 35
CC1(C)NC(=O)N(CC(O)COC2CCCCC2)C1=O (stereo not drawn)	FXIIa mix inh 20 (no result: Htt clearance)
O=C(c1noc2c1CCc1ccccc1-2)N1CCOCC1	CatG inh 37
